Reference: publication PMC7919418 (Genes & Development, 2021)

Key:
GFP-Ctp = assay: Coimmunoprecipitation with Ctp; format: binding, Drosophila; conditions: western blot, Panx: S2 cells, GFP-Ctp and FLAG-Panx
Summary of the method: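 Lysates from S2 cells transfected with FLAG-Panx variant plasmids and GFP-Ctp were immunoprecipitated via GFP-Ctp. Input, unbound and immunoprecipitate fractions were analysed by western blot, with immunoprecipitate lanes loaded at 4× relative amount.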

GFP reporter in OSCs [1] = assay: Tethering reporter assay, λN-boxB recruitment to nascent RNA; format: cell-based, Drosophila; conditions: GFP by FACS, 2500 cells per experiment, normalized to control
Summary of the method: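 OSCs carrying a GFP reporter were nucleofected with λN-tagged protein plasmids (kit V, program T-029, six Mio. cells per transfection). Fold repression was derived from FACS GFP intensity relative to control, as mean ± SD of three biological replicates. For RNAi combinations, siRNA was given, then siRNA plus tethering plasmid 2 d later, with read-out 5 d after siRNA and 3 d after plasmid. Fusion expression was checked by western blot (Atp5a loading control).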

GFP reporter in OSCs [2] = conditions: tethering to nascent RNA; ref Batki et al. 2019; cited from earlier work

B1: C-terminal portion of Panx (amino acids 447–541): Panx fragment including the two predicted Ctp binding sites (protein, UniProt Q9W2H9 447-541, looked up, fragment)
chain: PTEEQETATLYKNAATQTERRTATRDAGTQVRLESKLNGAFWQNPHFDPMNLTQHQSNVMLALQEIYQTLPSATMAVKLSRALAPALAIIKGRQP
GFP-Ctp
  interaction with Ctp (co-IP): interacted with Ctp

B2: Ctp: dynein light chain protein Cut up, Drosophila ortholog of LC8; λN fusion in tethering assay (protein)
chain: MSDRKAVIKNADMSEEMQQDAVDCATQALEKYNIEKDIAAYIKKEFDKKYNPTWHCIVGRNFGSYVTHETRHFIYFYLGQVAILLFKSG
GFP reporter in OSCs [1]
  cotranscriptional silencing (λN tethering): similarly strong repression

B3: Panx: Panoramix, SFiNX subunit (protein)
chain: MEAPMKLEVKVENYVECGINEDEATPLREGTGETPPHAFACGVPMSGSGWCSDPEDGNLVHHSATPTSDEHLQPSLDTIEPKMEPKIKEDADNAMLDSLLADPFENNSPATLQTPADVKPNAMLDSVEQGSRSCELLPSEFSKRENLDDMDLFSLKAAKTLVPDEQQSFPQNDTPIDDPEAADLIAQKREILKMLEMTAENRKVKHKKKKHKKERSHRSNKHQEESRKRNHSNSSSDEGADDKNQFDCDYRGHKKYKNRRGSASSQNESSKERKLRDTELDYVPVRPDEHFIRPIKFSNLIERRPPQVEFNTVNLSKADKRSLAVARAELVLEQIQQKANKEEPPEFHMVDTICKLPVNESFRNQDCFENPSPICNNMNVVYKFNSTPGTRIDLSKWGLETVPEATKRLLRLLGIDVARLKELQSTVKPSQRILKLKKEQLEQGLAPTEEQETATLYKNAATQTERRTATRDAGTQVRLESKLNGAFWQNPHFDPMNLTQHQSNVMLALQEIYQTLPSATMAVKLSRALAPALAIIKGRQP
GFP reporter in OSCs [2]
  fold reporter silencing (λN tethering): ~20 fold
